# Experimental data as given in ChEMBL document CHEMBL4334444, “Studies of Jatrogossone A as a Reactive Oxygen Species Inducer in Cancer Cellular Models” (J Nat Prod, 2019).
# Calls of active or inactive are those of the source. No cut-off for these calls is given here.
# Columns and labels:
# KOPN-8 [1] = test: Induction of mitochondrial membrane potential loss in human KOPN8 cells at 4 uM after 24 hrs by TMRM staining based flow cytometric analysis; format: functional, cell-based
# In short: (§1)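 TMRM flow cytometry. KOPN-8 (4 × 10^4 or 5 × 10^5 per well) or MCF-7 (2 × 10^4 or 2 × 10^5 per well) were seeded 24 h, then treated 24–48 h. FCCP 10 μM was added 10 min before staining as positive control. Cells were stained with TMRM 100 nM for 0.5 h, then PBS-washed, resuspended in PBS with 1% FBS and analysed by flow cytometry; DAPI flagged compromised cells.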
# KOPN-8 [2] = test: Cytotoxicity against human KOPN8 cells assessed as cell viability at 0.75 to 100 uM after 72 hrs in presence of pan caspase inhibitor, Z-VAD-FMK by CellTiter-Glo assay; format: functional, cell-based
# MCF7 = test: Induction of cell death in human MCF7 cells at 10 uM after 24 hrs; format: functional, cell-based
# SUM149PT = test: Antiproliferative activity against human SUM149 cells assessed as reduction in cell viability at 0.1 to 250 uM after 48 hrs by propidium iodide staining based fluorescence assay; format: functional
# In short: (§2)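 MDA-MB-231 and SUM149 seeded at 6 × 10^4 to 2 × 10^5 cells/well, cultured 24 h, then exposed for 48 h. Cells fixed in cold methanol, stained with 0.4% propidium iodide, fluorescence imaged. Viability expressed as percent surviving cells relative to vehicle wells.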
# HMEC [3] = test: Cytotoxicity against human HMEC cells assessed as cell detachment; format: cell-based
# KOPN-8 [4] = test: Antiproliferative activity against human KOPN8 cells assessed as reduction in cell viability at 0.1 to 250 uM by CellTiter-Glo assay; format: functional, cell-based
# In short: (§3)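 CellTiter-Glo luminescent viability readout. Cells kept at 37 °C under 5% CO2. HMEC primary cells grown in basal medium with growth kit; leukemia lines and murine BCR-ABL (WT, Bax/Bak DKO) cultured per earlier description. Positive controls: staurosporine 25 μM, gambogic acid 10 μM, a toxic quinoline. At least two biological replicates in technical triplicate; luminescence normalized to untreated controls; EC50 computed.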
# KOPN-8 [5] = test: Cell cycle arrest in human KOPN8 cells assessed as decrease in accumulation at G1/G0 phase at 10 uM incubated for 24 hrs by propidium iodide staining based flow cytometric analysis relative to control; format: functional; conditions: KOPN-8, 24 h
# In short: (§4)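 KOPN-8 plated at 1.00 × 10^6 cells/plate, held 12 h at 37 °C, treated 24 h at 10 μM; DMSO vehicle and 2 μM staurosporine as controls. Cells fixed in cold methanol, RNase-treated, stained with PI (50 μg/mL); cell-cycle distribution by flow cytometry.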
# B-ALL [6] = test: Cytotoxicity against BCR-ABL p185-positive mouse B-ALL cells overexpressing human MCL-1 assessed as inhibition of cell viability after 24 hrs by AnnexinV-FITC/propidium iodide staining based flow cytometric analysis; format: functional
# KOPN-8 [7] = test: Cell cycle arrest in human KOPN8 cells assessed as increase in accumulation at G2/M phase at 10 uM incubated for 24 hrs by propidium iodide staining based flow cytometric analysis relative to control; format: functional; in short: as §4
# HMEC [8] = test: Cytotoxicity against human HMEC cells assessed as cell viability at >100 uM by CellTiter-Glo assay; format: cell-based; in short: as §3
# U2OS = test: Antiproliferative activity against human U2OS assessed as reduction in cell viability at >10 uM by CellTiter-Glo assay; format: functional, cell-based; in short: as §3
# [9] = Protein binding in human plasma; format: ADME, cell-free; conditions: read-out: PPB (converted)
# KOPN-8 [10] = test: Induction of apoptosis in human KOPN8 cells assessed as decrease in viable cells at 10 uM after 24 hrs by Annexin V-FITC and propidium iodide staining based flow cytometry; format: functional, cell-based
# In short: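 KOPN-8 cells were plated at 1.00 × 10^6 per plate and held 12 h at 37 °C, then treated 24 h; positive control 2 μM staurosporine, vehicle DMSO. Cells were stained with Annexin V-FITC and PI and analysed by flow cytometry (FACSCalibur). Profiles are representative of three independent biological replicates.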
# KOPN-8 [11] = test: Induction of apoptosis in human KOPN8 cells assessed as increase in cleaved PARP 1 level at 1 to 100 uM after 24 hrs by Western blot analysis; format: functional, cell-based
# In short: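 Western blot of KOPN-8 and MCF-7 lysates made in RIPA-type buffer (Tris pH 7.5, Triton X-100, deoxycholate, SDS) with protease and phosphatase inhibitors. 30 μg protein per lane was run on 4–12% Bis-Tris SDS-PAGE and transferred to nitrocellulose. Blots were probed for cleaved caspase-7 and PARP-1 and detected with IR-dye secondaries. Menadione served as positive control: 10 μM in KOPN-8, 30 μM in MCF-7. Blots are representative of three independent experiments.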
# MDA-MB-231 [12] = test: Antiproliferative activity against human MDA-MB-231 cells assessed as reduction in cell viability at >10 uM after 48 hrs by propidium iodide staining based fluorescence assay; format: functional; in short: as §2
# MDA-MB-231 [13] = test: Induction of ROS colocalization in mitochondria of human MDA-MB-231 cells at 30 uM incubated for 1 hr in presence of NAC by CellROX green reagent/mitotracker deep red staining based confocal microscopic method; format: functional, cell-based
# In short: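 MDA-MB-231 plated at 4 × 10^4/well in phenol-red-free medium, 12 h at 37 °C; for rescue, NAC 100 μM pretreatment 0.5 h. Compound 30 μM or DMSO for 1 h, then CellROX green 5 μM final, MitoTracker Deep Red 250 nM, Hoechst 33342 500 nM (0.5 h before imaging). Washed twice, live spinning-disk confocal at 63×; two independent experiments.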
# KOPN-8 [14] = test: Decrease in cell viability in human KOPN8 cells incubated for 24 hrs by GF-AFC reagent based ApoTox-Glo triplex assay; format: functional
# In short: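 ApoTox-Glo Triplex: cells held 12 h at 37 °C, then treated 24 h (100−0.15 μM). Viability/cytotoxicity reagent added, shaken, 30 min at 37 °C; viability read as GF-AFC fluorescence at 400Ex/505Em. Caspase-Glo 3/7 then added, 0.5 h at room temperature, luminescence read. Mean ± SEM of three independent experiments.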
# B-ALL [15] = test: Cytotoxicity against BCR-ABL p185-positive mouse B-ALL cells overexpressing human BCL-2 assessed as inhibition of cell viability after 24 hrs by AnnexinV-FITC/propidium iodide staining based flow cytometric analysis; format: functional
# [16] = Stability in DMSO assessed as micheal adduct formation by measuring intact compound incubated for 16 hrs in presence of glutathione by LC-MS analysis; format: physicochemical
# KOPN-8 [17] = test: Induction of mitochondrial membrane potential loss in human KOPN8 cells at 30 uM after 24 to 48 hrs by TMRM staining based flow cytometric analysis; format: functional, cell-based; in short: as §1
# UoC-B1 = test: Antiproliferative activity against human UOCB1 cells assessed as reduction in cell viability at 1 to 10 uM by CellTiter-Glo assay; format: functional, cell-based; in short: as §3
smiles,measurement,setting,value
CC1=C2CC(C)(C)/C=C/C(=O)/C(C)=C\C3=C[C@H](C)C[C@]3(O2)C1=O [JATROPHONE],Activity,KOPN-8 [1],Active
same,Activity,KOPN-8 [2],inactive
same,Activity,MCF7,Active
same,inhibition,SUM149PT,Active
same,Activity,HMEC [3],Toxic
same,inhibition,KOPN-8 [4],Active
CC(=O)O[C@H]1/C2=C/[C@@H](C)C(=O)C[C@H]3[C@@H](/C=C(\C)C(=O)[C@H]2C[C@H]1C)C3(C)C,inhibition at 10 µM,KOPN-8 [5],5%
same,IC50,B-ALL [6],3.31 µM
same,Activity,KOPN-8 [7],10%
same,Activity,HMEC [8],Non-Toxic
same,inhibition,U2OS,Active
same,fraction unbound,[9],0.16
same,Activity,KOPN-8 [10],Active
same,Activity,KOPN-8 [11],Active
same,inhibition,MDA-MB-231 [12],Active
same,Activity,MDA-MB-231 [13],inactive
same,inhibition,KOPN-8 [14],Dose-dependent effect
same,IC50,B-ALL [15],7.52 µM
same,Stability,[16],Stable
same,Activity,KOPN-8 [17],Active
same,inhibition,UoC-B1,Active
